# M5 ag = agonists of human muscarinic M5 receptor (CHRM5); CHO-K1 hM5 cells, Fluo-8 calcium fluorescence; 0% DMSO wells, 100% maximal acetylcholine response; 360,000 tested, 0.19% active; activation, % at 3 µM; P08912;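 active means activation above the run's mean over test compounds plus 3 SD, cut at about 23% in these data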;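 further: signal is peak over basal fluorescence ratio across the kinetic read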
# Target sequence (P08912 whole entry, looked up): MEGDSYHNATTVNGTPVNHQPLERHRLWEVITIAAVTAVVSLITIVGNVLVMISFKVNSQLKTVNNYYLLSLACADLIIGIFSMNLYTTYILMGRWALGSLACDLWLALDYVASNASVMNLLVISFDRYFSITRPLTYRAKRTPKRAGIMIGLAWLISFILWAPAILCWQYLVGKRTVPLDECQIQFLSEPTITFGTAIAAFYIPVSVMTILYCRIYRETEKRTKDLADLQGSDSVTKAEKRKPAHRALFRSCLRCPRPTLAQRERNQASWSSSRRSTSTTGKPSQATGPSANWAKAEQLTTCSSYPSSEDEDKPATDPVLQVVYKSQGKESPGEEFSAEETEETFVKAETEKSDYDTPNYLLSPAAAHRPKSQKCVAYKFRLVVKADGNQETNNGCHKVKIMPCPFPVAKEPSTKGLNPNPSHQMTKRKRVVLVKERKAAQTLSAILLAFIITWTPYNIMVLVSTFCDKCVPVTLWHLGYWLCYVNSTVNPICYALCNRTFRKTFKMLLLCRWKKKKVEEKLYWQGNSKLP
# M4 PAM = potentiates acetylcholine response at human M4 receptor; P08173; CHO-K1 hM4/Gqi5, Fluo-8 calcium fluorescence, ACh EC20; 0% = ACh EC20, 100% = maximal ACh; activation, % at 3 µM; 360,000 tested, 0.4% active; AID 624126;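 active means activation above its plate's cutoff, the mean activation of sample wells plus 3 SD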
# CHRM5 antagonist = blocks acetylcholine activation of human M5 receptor; CHO-hM5 cells, Fluo-8 calcium fluorescence, ACh EC80; P08912; inhibition, % at 3 µM; AID 624040; 360,000 tested, 0.59% active;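 active means inhibition above a per-plate cutoff, the mean of that plate's test compounds plus 3 SD, cut at about 27% in these data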;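 further: 0% = acetylcholine EC80 with DMSO and 100% = DMSO without agonist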
# CHRM4 agonist = CHRM4 agonism in calcium assay. P08173. CHO-K1 hM4/Gqi5, Fluo-8 calcium fluorescence; vehicle 0%, full acetylcholine response 100%. activation, % at 3 µM. 360,000 tested, 0.14% active;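 active means activation above the run mean over all test wells plus 3 SD, cut at about 32% in these data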;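 further: peak over basal fluorescence ratio per well then scaled between controls; 0% = DMSO wells and 100% = acetylcholine at EC100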
# CHRM4 antagonist = CHRM4 antagonism in calcium assay. 360,000 tested, 0.73% active. CHO-hM4 cells, ACh EC80, Fluo-8 calcium fluorescence. inhibition, % at 3 µM;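 active means inhibition above its plate's cutoff, the mean inhibition of sample wells plus 3 SD, cut at about 27% in these data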;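 further: 0% = acetylcholine EC80 with DMSO and 100% = DMSO without agonist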
# M5 PAM = positive allosteric modulators of human muscarinic M5 receptor; 360,000 tested, 0.3% active; P08912; CHO-K1 hM5, Fluo-8 calcium, ACh EC20 PAM; 0% = ACh EC20, 100% = ACh EC100; activation, % at 3 µM;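 active means activation above the run cutoff, the mean activation of all test compounds plus 3 SD, cut at about 18% in these data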
#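 Assay system: CHO-K1 hM5 cells. Also added: acetylcholine at EC20 concentration, added after compound. Dosing: 3 µM, single dose. Times: compound preincubation 140 s before EC20 acetylcholine addition. Signal: Fluo-8 calcium fluorescence. Measure: % activation relative to EC20 and EC100 ACh responses. Repeats: singlicate, one well per test compound.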
# An asterisk follows results filed as active. Most compounds without a hit are left out; they make up all but 1.8% or so of the library.
SMILES,M5 ag,M4 PAM,CHRM5 antagonist,CHRM4 agonist,CHRM4 antagonist,M5 PAM
COC(=O)c1cc(CNC(=O)c2ccccc2OCc2c(C)noc2C)ccc1OC,-1.5,18.0*,-25.3,4.7,0.7,2.2
Cc1ccc(C(=O)OCC(=O)NC2CCCCCC2)c(C)c1,-3.8,17.7,-1.5,0.1,-18.3,1.2
O=C(CCn1c(=S)[nH]c2ccccc2c1=O)NCC1CCCO1 (stereo not given),1.8,19.1*,-2.9,0.5,-25.0,-3.7
O=C(COC(=O)c1cc([N+](=O)[O-])ccc1NCCO)Nc1cccc(S(=O)(=O)N2CCCC2)c1,-3.6,-15.0,14.6,4.7,34.6*,-8.9
COc1ccc(CN2CCN(Cc3cccc(F)c3)CC2)cc1OC,-5.8,-2.9,1.5,0.1,5.3,-0.3
CN1CCN(c2ncnc3scc(-c4ccccc4Cl)c23)CC1,-7.8,-9.5,29.8*,3.6,3.7,-15.6
Cc1ccc(N(CC(=O)NC2CC3CCC2C3)S(C)(=O)=O)cc1C (stereo not given),1.6,27.5*,-1.2,0.1,1.6,-3.0
COc1cc(CNCCc2ccc(S(N)(=O)=O)cc2)ccc1OCc1ccc(Cl)cc1,-4.5,-3.3,4.3,15.4,5.5,-5.5
COc1cccc(C(=O)Nc2nc(-c3ccccc3)c(-c3ccccc3)o2)c1,-0.4,-0.5,1.5,-0.3,-6.3,-2.3
C[C@@H]1CN([C@@H](C)CO)C(=O)CCCn2nncc2CO[C@@H]1CN(C)C(=O)Nc1cccc(Oc2ccccn2)c1,-0.1,7.4,-7.5,0.6,-11.5,0.6
COc1ccc(NC(=O)CSc2ncnc3c2cnn3Cc2ccccc2)cc1OC,0.1,14.2,13.3,4.7,28.6*,-10.6
Cc1ccc2c(c1)N(C(=O)CCC(=O)N1CCN(c3ccccn3)CC1)CC(C)O2 (stereo not given),-0.2,-4.6,4.1,3.5,2.8,-4.5
O=C(NCc1ccco1)c1cccc2c1C(=O)c1ccc(N3CCCC3)cc1S2(=O)=O,19.5,-11.2,10.9,40.1*,-10.0,-13.4
CON(C)C(=O)CCN(Cc1ccccc1)C(=O)OC(C)(C)C,-4.0,12.0,-5.4,2.5,-7.4,18.6*
CCCCN(C(=O)CCC(=O)Nc1cc(C)on1)C(C(=O)NC1CCCC1)c1ccccc1C (stereo not given),-3.0,-4.4,11.0,-3.1,3.4,-1.4
CCC1CCCCN1CCCNC(=O)c1cn(CC)c2ccc(S(=O)(=O)N(C)C3CCCCC3)cc2c1=O (stereo not given),-7.6,-10.6,2.3,-0.1,32.8*,-4.3
Cc1nc(C)c(-c2csc(Nc3ccccn3)n2)s1,5.2,-2.4,10.0,3.1,-3.7,-5.3
COc1cccc(OC)c1C(=O)Nc1cccc(S(=O)(=O)Nc2ccccc2Cl)c1,-0.3,5.0,1.7,2.8,-13.4,5.7
Fc1ccc2[nH]c3c(N4CCc5ccccc5C4)ncnc3c2c1,6.5,-15.6,27.3*,17.6,22.9,-27.1
CCCCNc1c(-c2ccc(SC(C)CC)cc2)nc2ccccn12 (stereo not given),-1.1,-11.8,25.3,10.9,45.3*,-29.1
CNC(=S)NC1CC2CCCC(C1)N2Cc1ccc(C)cc1 (stereo not given),-8.0,-6.0,3.8,-0.1,2.0,27.8*
CN(CCNC(=O)c1ccc(CS(=O)(=O)c2c(Cl)cccc2Cl)o1)CCc1ccccc1,-9.2,1.6,1.3,2.0,-0.2,-1.8
CCCCCCCCCCCCCCCCn1cc[n+](C)c1,-5.6,-17.0,48.0*,1.6,30.1*,-20.7
COc1ccccc1NS(=O)(=O)c1cccc(C(=O)N2CCN(Cc3ccc4c(c3)OCO4)CC2)c1,3.0,4.1,7.8,1.4,-10.2,-6.8
O=C(NCC1CC1)c1csc([C@@H]2O[C@H](CO)[C@H](O)[C@H](O)[C@H]2O)n1,2.3,1.2,-5.3,0.4,-4.6,0.5
SMILES,M5 ag,M4 PAM,CHRM5 antagonist,CHRM4 agonist,CHRM4 antagonist,M5 PAM
COc1ccc(NC(=O)C2CCN(S(C)(=O)=O)CC2)c(OC)c1,0.1,0.8,-0.6,0.3,-0.5,-3.6
Cc1nc2nc(SCC(=O)NCCCN3CCCCC3)nn2c(C)c1Cc1ccccc1,-6.0,-14.4,13.6,0.9,4.0,-3.8
Cc1cccc(OCC(O)Cn2c(N3CCCCC3)nc3c2c(=O)n(C)c(=O)n3C)c1 (stereo not given),-1.1,-13.1,23.2,11.3,8.8,-7.3
CC(=O)OC(C[N+]1(C)CCCCCC1)c1ccccc1 (stereo not given),-6.6,-15.0,27.8*,0.1,37.2*,-16.5
COCC(=O)N1C[C@H]2CON(C)[C@H]2C[C@H]1c1cccc(-c2ccccc2)c1,-0.8,4.7,0.2,0.1,0.1,1.7
COc1cc(NC(=O)CN2C(=O)C(c3ccccc3)=NC23CCCCCC3)cc(OC)c1,-0.5,21.2*,-0.6,2.4,-2.9,3.7
CC/C(CC(C)(C)c1ccccc1)=N\O,-1.6,-4.7,-0.4,-0.2,7.3,3.2
CCN(CC)CCSc1nc2ccccc2n1Cc1ccccc1,-7.5,-16.6,40.1*,2.0,35.5*,-17.2
O=C(CCNC(=O)N1CC(=O)Nc2ccccc21)Nc1cccc(Cl)c1,-3.1,-3.9,1.2,3.0,-0.5,0.1
COc1ccc(CCNC(=O)c2cc(-c3cc(C)cc(C)c3O)n[nH]2)cc1OC,-3.9,-8.5,8.0,5.8,39.4*,-10.6
CCC(C(=O)NCCC(C)C)n1ccc2cc(S(=O)(=O)N3CCCCC3)ccc21 (stereo not given),0.2,-13.7,33.8*,17.8,10.6,-11.6
FC(F)(F)Oc1ccccc1C(c1nnnn1C1CCCC1)N1CCN(C/C=C/c2ccccc2)CC1 (stereo not given),-7.7,-14.7,64.4*,-1.2,23.1,-22.4
Cc1ccc(OS(=O)(=O)c2c(C)nn(C)c2Cl)c(C)c1,-7.8,-17.3,30.5*,0.0,43.3*,-34.1
Cc1ccc(CNC(=O)c2ccccc2NC(=O)CN2CCN(C)CC2)cc1,-3.6,-15.8,6.1,2.7,9.0,0.1
Cc1ccc2c(c1)C(=O)C(=O)N2Cc1ccc(Cl)cc1,34.5*,-3.9,-0.4,8.2,1.4,-3.3
CN(C)C(=O)CSc1nnc2sc3ccccc3n12,-2.7,4.5,0.0,1.7,-4.9,2.9
